# What was measured:
# Format in all cases: functional
# [1] = Cytotoxicity against human 9KB cells
# P388 [2] = experiment: Cytotoxicity against mouse P388 cells
# L1210 [3] = experiment: Cytotoxicity against mouse L1210 cells
# P388 [4] = experiment: Antitumor activity against mouse P388 cells allografted in mouse assessed as increase in mouse survival time at 10 mg/kg, iv for 4 to 9 days relative to control
# Outline: (§1)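 Run under NCI protocols 3LE21 (L1210) and 3PS31 (P388) in mice, six mice per test group. Drug was injected daily for 9 days, with 20–30 uninjected control animals. Mean or median survival time of the treated group was divided by that of controls and multiplied by 100, then reported as percentage increase in life span.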
# P388 [5] = experiment: Antitumor activity against mouse P388 cells allografted in mouse assessed as increase in mouse survival time at 3.3 mg/kg, iv for 4 to 9 days relative to control; outline: as §1
# P388 [6] = experiment: Antitumor activity against mouse P388 cells allografted in mouse assessed as increase in mouse survival time at 1.1 mg/kg, iv for 4 to 9 days relative to control; outline: as §1
# P388 [7] = experiment: Antitumor activity against mouse P388 cells allografted in mouse assessed as increase in mouse survival time at 0.4 mg/kg, iv for 4 to 9 days relative to control; outline: as §1
# L1210 [8] = experiment: Antitumor activity against mouse L1210 cells allografted in mouse assessed as increase in mouse survival time at 10 mg/kg, iv for 4 to 9 days relative to control; outline: as §1
# L1210 [9] = experiment: Antitumor activity against mouse L1210 cells allografted in mouse assessed as increase in mouse survival time at 3.3 mg/kg, iv for 4 to 9 days relative to control; outline: as §1
# L1210 [10] = experiment: Antitumor activity against mouse L1210 cells allografted in mouse assessed as increase in mouse survival time at 1.1 mg/kg, iv for 4 to 9 days relative to control; outline: as §1
# L1210 [11] = experiment: Antitumor activity against mouse L1210 cells allografted in mouse assessed as increase in mouse survival time at 0.4 mg/kg, iv for 4 to 9 days relative to control; outline: as §1
# [12] = Cytotoxicity against human 9KB cells relative to camptothecin
# P388 [13] = experiment: Cytotoxicity against mouse P388 cells relative to camptothecin
# L1210 [14] = experiment: Cytotoxicity against mouse L1210 cells relative to camptothecin
# P388 [15] = experiment: Antitumor activity against mouse P388 cells allografted in mouse assessed as increase in mouse survival time at 18.9 mg/kg, iv for 4 to 9 days relative to control; outline: as §1
# P388 [16] = experiment: Antitumor activity against mouse P388 cells allografted in mouse assessed as increase in mouse survival time at 5.1 mg/kg, iv for 4 to 9 days relative to control; outline: as §1
# L1210 [17] = experiment: Antitumor activity against mouse L1210 cells allografted in mouse assessed as increase in mouse survival time at 62.5 mg/kg, iv for 4 to 9 days relative to control; outline: as §1
# L1210 [18] = experiment: Antitumor activity against mouse L1210 cells allografted in mouse assessed as increase in mouse survival time at 18.9 mg/kg, iv for 4 to 9 days relative to control; outline: as §1
# L1210 [19] = experiment: Antitumor activity against mouse L1210 cells allografted in mouse assessed as increase in mouse survival time at 5.1 mg/kg, iv for 4 to 9 days relative to control; outline: as §1
# P388 [20] = experiment: Antitumor activity against mouse P388 cells allografted in mouse assessed as increase in mouse survival time at 12.8 mg/kg, iv for 4 to 9 days relative to control; outline: as §1
# P388 [21] = experiment: Antitumor activity against mouse P388 cells allografted in mouse assessed as increase in mouse survival time at 4.3 mg/kg, iv for 4 to 9 days relative to control; outline: as §1
# P388 [22] = experiment: Antitumor activity against mouse P388 cells allografted in mouse assessed as increase in mouse survival time at 1.4 mg/kg, iv for 4 to 9 days relative to control; outline: as §1
# P388 [23] = experiment: Antitumor activity against mouse P388 cells allografted in mouse assessed as increase in mouse survival time at 0.5 mg/kg, iv for 4 to 9 days relative to control; outline: as §1
# L1210 [24] = experiment: Antitumor activity against mouse L1210 cells allografted in mouse assessed as increase in mouse survival time at 12.8 mg/kg, iv for 4 to 9 days relative to control; outline: as §1
# L1210 [25] = experiment: Antitumor activity against mouse L1210 cells allografted in mouse assessed as increase in mouse survival time at 4.3 mg/kg, iv for 4 to 9 days relative to control; outline: as §1
# L1210 [26] = experiment: Antitumor activity against mouse L1210 cells allografted in mouse assessed as increase in mouse survival time at 1.4 mg/kg, iv for 4 to 9 days relative to control; outline: as §1
# L1210 [27] = experiment: Antitumor activity against mouse L1210 cells allografted in mouse assessed as increase in mouse survival time at 0.5 mg/kg, iv for 4 to 9 days relative to control; outline: as §1
# B16 [28] = experiment: Antitumor activity against mouse B16 cells allografted in mouse assessed as increase in mouse survival time at 43.5 mg/kg, iv for 4 to 9 days relative to control
# Outline: (§2)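 Run under NCI protocols 3B131 (B-16 melanocytic melanoma) and 3LL32 (Lewis lung carcinoma) in mice, ten mice per test group. Drug was injected every 4 days, with 20–30 uninjected control animals. Mean or median survival of treated mice over that of controls ×100 was reported as percentage increase in life span.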
# B16 [29] = experiment: Antitumor activity against mouse B16 cells allografted in mouse assessed as increase in mouse survival time at 14.8 mg/kg, iv for 4 to 9 days relative to control; outline: as §2
# B16 [30] = experiment: Antitumor activity against mouse B16 cells allografted in mouse assessed as increase in mouse survival time at 4.9 mg/kg, iv for 4 to 9 days relative to control; outline: as §2
# [31] = tested on: Lewis lung carcinoma cell line; experiment: Antitumor activity against mouse LLC cells allografted in mouse assessed as increase in mouse survival time at 48 mg/kg, iv for 4 to 9 days relative to control; outline: as §2
# [32] = tested on: Lewis lung carcinoma cell line; experiment: Antitumor activity against mouse LLC cells allografted in mouse assessed as increase in mouse survival time at 15.7 mg/kg, iv for 4 to 9 days relative to control; outline: as §2
# [33] = tested on: Lewis lung carcinoma cell line; experiment: Antitumor activity against mouse LLC cells allografted in mouse assessed as increase in mouse survival time at 4 mg/kg, iv for 4 to 9 days relative to control; outline: as §2
# P388 [34] = experiment: Antitumor activity against mouse P388 cells allografted in mouse assessed as increase in mouse survival time at 6.5 mg/kg, iv for 4 to 9 days relative to control
# Outline: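 Mice bearing P388 leukemia (NCI protocol 3PS31), six mice per test, drug injected daily for 9 days (in some tests for only 6 days). Controls were 20–30 animals receiving no injection. Activity was expressed as mean/median survival time of the test group divided by that of the control group ×100.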
# P388 [35] = experiment: Antitumor activity against mouse P388 cells allografted in mouse assessed as increase in mouse survival time at 2.5 mg/kg, iv for 6 days relative to control
# Outline: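 NCI P388 protocol 3PS31 in mice, six mice per test group. Drug was injected daily for only 6 days, with 20–30 uninjected controls. The value is the mean or median survival time of treated mice over that of controls ×100, reported as percentage increase in life span.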
# L1210 [36] = experiment: Antitumor activity against mouse L1210 cells allografted in mouse assessed as increase in mouse survival time at 6.5 mg/kg, iv for 4 to 9 days relative to control; outline: as §1
compound,measurement,setting,value
CC[C@@]1(O)C(=O)OCc2c1cc1n(c2=O)Cc2cc3ccccc3nc2-1 [CAMPTOTHECIN],ED50,[1],<2.8 ×10⁻⁶ umol/ml
same,ED50,P388 [2],8.6 ×10⁻⁶ umol/ml
same,ED50,L1210 [3],2.8 ×10⁻⁶ umol/ml
same,T/C,P388 [4],81%
same,T/C,P388 [5],204%
same,T/C,P388 [6],147%
same,T/C,P388 [7],137%
same,T/C,L1210 [8],85%
same,T/C,L1210 [9],168%
same,T/C,L1210 [10],131%
same,T/C,L1210 [11],114%
CC[C@@](O)(C(=O)NC(C)C)c1cc2n(c(=O)c1CN1CCCC1)Cc1cc3ccccc3nc1-2,ED50,[1],2.2 ×10⁻⁵ umol/ml
same,ED50,P388 [2],1.1 ×10⁻⁴ umol/ml
same,ED50,L1210 [3],6.5 ×10⁻⁵ umol/ml
same,Activity,[12],7.8%
same,Activity,P388 [13],0.13%
same,Activity,L1210 [14],23%
same,T/C,P388 [15],126%
same,T/C,P388 [16],111%
same,T/C,L1210 [17],113%
same,T/C,L1210 [18],101%
same,T/C,L1210 [19],109%
CC[C@@](O)(C(=O)NC(C)C)c1cc2n(c(=O)c1COC(C)=O)Cc1cc3ccccc3nc1-2,ED50,[1],7.8 ×10⁻⁴ umol/ml
same,EC50,"P388 [2]; Mus musculus, P388, read-out: ED50 (the source's name)",7.4 µM
same,Activity,[12],2.8%
same,Activity,P388 [13],0.08%
same,T/C,P388 [20],97%
same,T/C,P388 [21],173%
same,T/C,P388 [22],126%
same,T/C,P388 [23],126%
same,T/C,L1210 [24],105%
same,T/C,L1210 [25],147%
same,T/C,L1210 [26],116%
same,T/C,L1210 [27],110%
same,T/C,B16 [28],114%
same,T/C,B16 [29],105%
same,T/C,B16 [30],100%
same,T/C,[31],156%
same,T/C,[32],166%
same,T/C,[33],147%
C=CC(=O)OCc1c([C@@](O)(CC)C(=O)NC(C)C)cc2n(c1=O)Cc1cc3ccccc3nc1-2,ED50,[1],6.9 ×10⁻⁵ umol/ml
same,ED50,P388 [2],3.9 ×10⁻⁴ umol/ml
same,ED50,L1210 [3],7.6 ×10⁻⁴ umol/ml
same,Activity,[12],25%
same,Activity,P388 [13],0.45%
same,Activity,L1210 [14],2.7%
same,T/C,P388 [34],155%
same,T/C,P388 [35],165%
same,T/C,L1210 [36],125%

# Source: ChEMBL document CHEMBL3228024, “Prodrug analogues of the antitumor alkaloid camptothecin” (1979)
